Rows were chosen to be rich in hits. Some 3.6% of all compounds tested hit in one or more screens of this group.
SKKanGAS inh: inhibitors of SKKanGAS S. pyogenes growth in kanamycin (SK-promoter or general growth effect). BacTiter-Glo, 6 h. inhibition, % at 7.5 µM. 1.3% of 300,000 active. AID 1662;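 active = mean replicate score, as percent of positive control median, at least 50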;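 also: strain carries kanamycin resistance gene driven by streptokinase promoter and grows in 40 µg/ml kanamycin; loss of luminescence reflects streptokinase promoter inhibition or plain growth inhibition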
CSC inhib: blocks cancer stem cells | inhibition, % at 7.5 µM | 1.1% of 300,000 active | cancer stem cell-like cells viability, luminescence; in the data active = inhibition above about 75%; tested in HMLE shEcad cells
HIF activator: HIF pathway transcriptional activation | 0.32% of 300,000 active | AID 1910 | activation, % at 7.5 µM (by protocol) | U2OS HRE-luciferase reporter, luminescence; normalized: DMSO 0%, desferrioxamine 100%;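 active = mean activation of at least 10% of the iron chelator positive control signal, with at least half of replicates also reaching 10%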
PfHsp90 yeast 2: inhibits growth of yeast expressing Plasmodium falciparum Hsp90. S. cerevisiae expressing PfHsp90, BacTiter-Glo ATP, 48 h; yeast lacking PDR1 and PDR3 efflux regulators. inhibition, % at 9.4 µM. 0.32% of 310,000 active. AID 504621;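 active = every replicate shows inhibition above about 80%, whatever the replicate mean, limit read from the data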
Beta cell apopt: blocks beta cell apoptosis | INS-1E cytokine-induced death, ATP luminescence, 48 h; percent of positive-control rescue, neutral wells zero | protection from apoptosis, % (concentration not given with the values) | 0.8% of 300,000 active;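 active = Every replicate reaches about 75%, or at least half do and their mean reaches it too, limit read from the data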;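 also: higher means more ATP so stronger rescue from cytokine killing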
T cruzi inh: blocks replication of Trypanosoma cruzi. inhibition, % (no concentration beside the values). T. cruzi beta-gal in NIH3T3, luminescence, 90 h. AID 1885. 1.4% of 300,000 active;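 active = mean inhibition across valid replicates above about 55%, limit read from the data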;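 also: signal also drops with host cell toxicity which is not excluded here; higher percent means less beta-gal luminescence so fewer parasites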
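assay system = mouse NIH/3T3 fibroblasts infected with β-gal-expressing T. cruzi Tulahuen C4 | input = 5,000 NIH/3T3 host cells per well | buffer or medium = DMEM plus 2% FBS | timing = 3 h host attachment, then at least 90 h co-culture | measured by = GalScreen luminescence, 60 min | evaluation = luminescence reflecting intracellular parasite burden, expressed as percent inhibition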
Hits are given with their value; i = inactive; ? = inconclusive; nt = not tested or not shown.

SMILES	SKKanGAS inh	CSC inhib	HIF activator	PfHsp90 yeast 2	Beta cell apopt	T cruzi inh
Cc1cc(NC(=O)OC2CCCCC2)ccc1[N+](=O)[O-]	i	i	i	i	i	i
O=[N+]([O-])/C=C/c1cn(Cc2ccccc2)c2ccccc12	i	i	i	93.1	i	i
N=C1S/C(=C\c2ccc(-c3cccc(Cl)c3)o2)C(=O)N1c1nccs1	131.0	i	i	i	i	i
COc1ccc(S(=O)(=O)N(C)C)cc1NC(=O)COC(=O)C1CC1	nt	i	nt	i	i	nt
Cc1ccc(C(=O)O)cc1N=Cc1cc(Br)cc(Br)c1O	i	i	i	107.4	i	i
O=C(NC1CCCC1)C1CCN(C(=O)c2ccc(-c3ccccc3)cc2)CC1	i	i	i	nt	i	i
CCOc1ccc2nc(NC(=O)CN3CCC(n4nnc5cc(C(F)(F)F)ccc54)CC3)sc2c1	52.3	i	i	i	i	i
CN(CC(O)CON=C1c2ccccc2-c2ccccc21)S(=O)(=O)c1ccc(Br)cc1 (stereo not drawn)	i	98	i	i	i	i
CCOc1cc(N(CC)CC)ccc1/C=C(/C#N)c1nc2ccccc2[nH]1	i	i	i	i	i	?
COc1ccccc1-n1c(SCC(=O)Nc2ccc(Br)cc2)nc(O)cc1=O	64.2	i	i	i	nt	i
C(=N\Nc1nc(N2CCCCCC2)nc(N2CCCCCC2)n1)/c1ccccc1	69	nt	i	i	i	i
CCOC(=O)c1csc(N/N=C2\CCCc3ccccc32)n1	50	i	i	i	i	i
O=C(CCc1ccccc1)Nc1nnc(-c2ccc3c(c2)CCCC3)o1	85	i	i	i	i	i
O=C(C[C@@H]1C/C=C\CCC(=O)OC[C@@H]2CCCN2C1=O)N[C@@H](CO)Cc1ccccc1	nt	i	nt	i	i	nt
Nc1nc(N)c2ncc(C(=O)CCc3ccccc3)nc2n1	i	i	i	i	nt	i
CC(C)Oc1ccc2c(=O)c(-c3ccccc3)coc2c1	i	i	i	i	i	i
CCC(C)Sc1cccc(-c2nc3ccc(Cl)cn3c2NCc2ccccc2)c1 (stereo not drawn)	i	i	i	i	i	i
O=C(/C=C\Nc1ccc2c(c1)OCO2)c1ccc2c(c1)OCO2	i	i	i	i	i	i
COc1ccc(N2CCN(C(=O)c3ccc(C)cc3)CC2)c([N+](=O)[O-])c1	i	i	i	i	i	i
Nc1nc(CN2CCC(Cc3ccccc3)CC2)nc(Nc2ccccc2)n1	50	i	i	i	i	i
O=C(c1c[nH]c2ccccc12)C(Cl)c1ccccc1 (stereo not drawn)	i	83	i	i	i	i
Cc1ccc(C(=O)ONc2ccc(N=NC(=O)c3ccccc3O)cc2)cc1	i	78.4	i	i	i	i
COc1ccc(-c2sc3ccccc3c2C#CCO)cc1	i	i	i	i	i	i
COc1ccc(N2CCN(C(=S)NC(=O)c3cccs3)CC2)c([N+](=O)[O-])c1	51.7	i	i	i	i	i
O=C(Nc1ccc(F)c(Cl)c1)Nc1csc2ccccc12	95	77	i	i	83	i
SMILES	SKKanGAS inh	CSC inhib	HIF activator	PfHsp90 yeast 2	Beta cell apopt	T cruzi inh
O=C1OCCN1C(=O)[C@H]1[C@H](c2ccc(Cl)cc2)C(c2ccccc2)=NN1c1ccccc1	nt	nt	nt	i	nt	nt
Cc1ccc(CN(CC(=O)NCCc2ccccc2)C(=O)c2csnn2)cc1	i	i	i	i	i	i
Cc1ccccc1C1=C/C(=C(\SS/C(C(=O)c2ccc(OCC(=O)O)c(Cl)c2Cl)=C2\C=C(c3ccccc3C)SS2)C(=O)c2ccc(OCC(=O)O)c(Cl)c2Cl)SS1	nt	nt	nt	i	nt	nt
Cc1cccc(S(=O)(=O)c2c(N)n(/N=C/c3ccccc3)c3nc4ccccc4nc23)c1	i	i	i	nt	i	i
CC(C)(C)C1CC=C2C(C#N)=C(N)C(C#N)(C#N)C(c3cccs3)C2C1 (stereo not drawn)	54	i	i	nt	i	i
O=C(Nc1ccccc1)Nc1ccccc1NS(=O)(=O)c1cccs1	i	i	i	i	i	i
Cc1ccc(C(=O)NCCc2nc3ccccc3[nH]2)cc1[N+](=O)[O-]	i	i	i	i	i	58
COc1ccc(C(=O)Nc2cccc(C(=O)Nc3cc(C)ccn3)c2)cc1	nt	nt	nt	i	nt	nt
O=C(NCc1ccc2c(c1)OCO2)c1ccc(N2CCCCCC2)c([N+](=O)[O-])c1	i	i	i	i	i	59
Cc1ccccc1NC(=S)Nc1ccc2cn[nH]c2c1	i	i	i	i	i	i
Cc1nc2ccccc2c(=O)n1-c1ccc(NS(=O)(=O)c2ccc(F)cc2)cc1	i	i	i	i	nt	i
NC(N)=N/N=C/c1ccc(OCc2ccc(Cl)cc2)cc1	i	nt	i	nt	nt	61
CCOC(=O)/C(C)=C1\NC(C)(C)Cc2ccccc21	i	nt	i	i	nt	62
NC(=O)C1(Nc2ccccc2)CCCC1	nt	nt	nt	i	nt	nt
CN1c2ccsc2/C(=N/Nc2ccccc2)CS1(=O)=O	59.7	i	i	i	i	i
Cc1ccc(C(=O)Nc2nc3ccccc3n2CCN2CCCC2)cc1	i	i	i	i	i	i
CC(C)NC(=O)Nc1ccc2c(c1)C(=O)N([C@H](C)CO)C[C@H](C)[C@@H](CN(C)C(=O)NC(C)C)O2	nt	nt	nt	i	nt	nt
CCCCC(=O)NC(c1ccc(Cl)cc1Cl)c1ccc2cccnc2c1O (stereo not drawn)	92	109	28	i	85	64
S=C1NC2=C(CCCC2=C2SCCS2)C(c2ccccc2)N1 (stereo not drawn)	i	i	69	i	i	i
CCOC(=O)c1c(-c2ccccc2)csc1NC(=O)c1nn(CC)cc1Br	i	80	i	i	i	63
Cc1ccc(C2(O)CN(c3ccccc3C)C3=[N+]2CCS3)cc1 (stereo not drawn)	i	i	12.5	i	i	i
COc1ccccc1N(CC(O)Cn1c2ccccc2c2ccccc21)S(=O)(=O)c1ccccc1 (stereo not drawn)	?	i	i	i	i	62.5
Cc1cccc(N2CCN(C(=O)c3cccc(N4CCCC4=O)c3)C(C)C2)c1 (stereo not drawn)	i	i	i	i	i	i
Cc1cc(S(=O)(=O)N2CCCc3ccccc32)ccc1-n1cnnn1	i	i	i	i	i	i
Cc1cccc(NC(=O)c2nc[nH]c2C(=O)N[C@@H](CC(C)C)C(=O)OCc2ccccc2)c1	92.2	nt	i	i	i	i
O=C(NC(CSCc1ccccc1)C(=O)N/N=C/c1ccc(O)cc1O)c1ccc([N+](=O)[O-])cc1 (stereo not drawn)	71	105	42	i	78	i
Cc1ccc(S(=O)(=O)n2ccc3c(OCCOCCSCC(NC(=O)OC(C)(C)C)C(=O)O)cccc32)cc1 (stereo not drawn)	i	i	i	i	i	i
COc1ccc2nc(NC(=O)c3cccs3)sc2c1	i	i	21.4	nt	i	i
CCOC(=O)c1sc2nc(CSc3ccccc3)nc(N3CCC(C(N)=O)CC3)c2c1C	i	i	i	i	i	59
COc1ccc(C[C@H]2CN3C(=NC[C@@H]3Cc3ccccc3)N2CCNC(=O)CCC2CCCCC2)cc1	i	127.7	i	i	100.8	i
